Each structure is given as a SMILES string. pIC50: −log10 of the molar value. Activity calls are given as the source filed them. No cut-off for these calls is given here.

The results in this text go back to ChEMBL document CHEMBL1828498, “Identification and characterization of a novel integrin-linked kinase inhibitor” (J Med Chem, 2011).

One data set relates to LNCaP. The experiment in a line: Antiproliferative activity against human LNCAP cells assessed as suppression of cell viability by MTT assay. It counts as functional, cell-based. The procedure, abridged:
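Cancer lines seeded 5000/well and nonmalignant PrEC/MEC 8000/well in 10% FBS, 24 h before treatment. Compound exposure 24 h in 5% FBS medium, 0.1% final DMSO. MTT (0.25 mg/mL) for 1 h at 37°C, dye solubilized in DMSO, absorbance read at 570 nm. Mean ± SD, n = 6.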
On the technique in general: Tetrazolium dyes change colour on reduction, which living cells bring about.

Data set [1] relates to 3-phosphoinositide dependent protein kinase-2, PDK2. The experiment in a line: Inhibition of PDK2 in human MDA-MB-231 cells assessed as Akt Ser-473 dephosphorylation by Western blot analysis. The format is functional, cell-based. In a few lines: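 Cells exposed 24 h in 5% FBS medium, final DMSO 0.1%; lysed in 1% SDS/10 mM EDTA/50 mM Tris pH 8.1, equal protein on SDS-PAGE, nitrocellulose, primary antibody 1:1000 at 4°C for 2 h, HRP secondary 1:5000, ECL detection; blots representative of three independent experiments.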

In data set [2] the test system is PC-3. The experiment in a line: Reduction in HER2 concentration in human PC3 cells after 24 hrs by Western blot analysis. It counts as functional, cell-based. In a few lines:
(§1)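 PC-3 versus stable PC-3/CA-ILK, or SKBR3 versus transient SKBR3/CA-ILK (electroporation, used 48 h after), treated 24 h in 5% FBS medium; immunoblotting with ECL; representative of three experiments.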
Background: A western blot detects proteins with antibodies after separation by electrophoresis.

The subject of data set [3] is PC-3. Put plainly: Reduction in EGFR mRNA expression in human PC3 cells after 24 hrs by RT-PCR analysis. The format is functional, cell-based. The procedure, abridged: (§2)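 PC-3, PC-3/CA-ILK, SKBR3 and SKBR3/CA-ILK cells treated 24 h in 5% FBS medium; total RNA from 1 × 10^6 cells by Trizol, 1 μg reverse-transcribed, then PCR with gene-specific primers and β-actin reference.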

Data set [4] deals with SK-BR-3. Put plainly: Reduction in HER2 mRNA expression in human SKBR3 cells expressing constitutively active ILK after 24 hrs by RT-PCR analysis. It counts as functional, cell-based. The procedure, abridged: as §2
The test system of data set [5] is SK-BR-3. Put plainly: Reduction in EGFR concentration in human SKBR3 cells expressing constitutively active ILK after 24 hrs by Western blot analysis. It counts as functional, cell-based. In a few lines: as §1
Data set [6] addresses Glycogen synthase kinase-3 beta (Homo sapiens) (UniProt P49841). Put plainly: Inhibition of GSK3-beta at 5 uM assessed as remaining activity. The procedure, abridged:
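Panel of 20 recombinant kinases, profiled by a commercial vendor.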

Data set [7] has as its target Serine/threonine-protein kinase mTOR (Homo sapiens) (UniProt P42345). Put plainly: Inhibition of mTOR at 5 uM assessed as remaining activity.
For data set [8], the target named is Protein kinase C alpha type (Homo sapiens) (UniProt P17252). Put plainly: Inhibition of PKCalpha at 5 uM assessed as remaining activity.
The target of data set [9] is Ribosomal protein S6 kinase alpha-1 (Homo sapiens) (UniProt Q15418). The experiment in a line: Inhibition of Rsk1 at 5 uM assessed as remaining activity.
The target in data set [10] is T1, Scaffold protein ILK (Homo sapiens) (UniProt Q13418).
T1 sequence (whole entry): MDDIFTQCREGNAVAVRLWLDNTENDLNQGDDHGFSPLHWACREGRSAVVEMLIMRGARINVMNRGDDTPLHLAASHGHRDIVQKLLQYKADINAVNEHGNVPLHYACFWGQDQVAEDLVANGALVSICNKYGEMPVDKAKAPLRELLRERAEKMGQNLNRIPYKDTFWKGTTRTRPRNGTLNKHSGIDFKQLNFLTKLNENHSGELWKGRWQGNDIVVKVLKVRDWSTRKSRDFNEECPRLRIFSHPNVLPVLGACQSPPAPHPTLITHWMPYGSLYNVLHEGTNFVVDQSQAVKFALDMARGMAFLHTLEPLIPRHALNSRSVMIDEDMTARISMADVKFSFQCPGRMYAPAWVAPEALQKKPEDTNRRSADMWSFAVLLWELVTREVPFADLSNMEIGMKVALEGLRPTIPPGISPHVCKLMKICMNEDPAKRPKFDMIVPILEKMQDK
Put plainly: Inhibition of ILK in human PC3 cells assessed as decrease in phosphorylated ERK1/2 concentration by Western blot analysis. As to conditions: PC-3. It counts as cell-based. In a few lines: (§3)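 PC-3 cells exposed to graded concentrations for 24 h in 5% FBS medium. Immunoblotting for phospho-Tyr397-FAK, ERK1/2, p38 and JNK. Lysis in 1% SDS buffer, primary antibody 1:1000 at 4°C for 2 h, ECL. Three independent experiments.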

The target of data set [11] is T1, Scaffold protein ILK (Homo sapiens). Put plainly: Inhibition of ILK in human PC3 cells assessed as decrease in phosphorylated p38 concentration by Western blot analysis. The format is cell-based. The note with it: PC-3. In a few lines: as §3
For data set [12] the target is unchanged. The experiment in a line: Inhibition of ILK in human PC3 cells assessed as decrease in phosphorylated JNK concentration by Western blot analysis. It counts as cell-based. The note with it: PC-3. The procedure, abridged:
as §3

The target is the same in data set [13]. The experiment in a line: Inhibition of ILK in human PC3 cells expressing constitutively active ILK assessed as decrease in phosphorylated p38 concentration by Western blot analysis. The format is cell-based. As to conditions: PC-3. In a few lines:
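Stable PC-3 clones expressing GFP-CA-ILK (G418 250 μg/mL selection, GFP sorting) treated 24 h in 5% FBS medium. Phospho-ERK1/2 and phospho-p38 detected by immunoblot with ECL. Representative of three experiments.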

Data set [14] has as its system PC-3. The experiment in a line: Cytotoxicity against human PC3 cells expressing Atg5 siRNA assessed as cell viability by MTT assay. The format is functional, cell-based. In a few lines: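 PC-3 cells electroporated with Atg5 siRNA (or control siRNA) and used 48 h after transfection. Treated 24 h in 5% FBS medium, 0.1% DMSO. Viability by MTT, 1 h at 37°C, absorbance 570 nm. Mean ± SD, n = 6.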

Data set [15] relates to PC-3. The experiment in a line: Suppression of tumor growth in human PC3 cells xenografted in nude mouse at 25 mg/kg/day, po administered for 35 days relative to control. It counts as functional. In a few lines: (§4)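 Male NCr athymic nude mice, s.c. 0.5 × 10^6 PC-3 cells in 50% Matrigel; established tumors randomized (n=6) to daily oral gavage in 0.5% methylcellulose/0.1% Tween 80 in water, 10 μL/g, 35 days; weekly caliper volume = width² × length × 0.52; mean ± SEM, ANOVA or t-test.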
(Xenograft models place foreign cells or tissue in a host animal.)

Data set [16] has as its system PC-3. Put plainly: Suppression of tumor growth in human PC3 cells xenografted in nude mouse at 50 mg/kg/day, po administered for 35 days relative to control. It counts as functional. In a few lines:
as §4

Data set [17] relates to Mus musculus. The experiment in a line: Toxicity in nude mouse assessed as weight loss at 25 mg/kg, po administered for 35 days. The format is organism-based. Further details: dose 25 mg/kg, route oral. As to conditions: in vivo, 840 h. The procedure, abridged:
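Male NCr nude mice bearing s.c. PC-3 tumors, dosed once daily by oral gavage in 0.5% methylcellulose/0.1% Tween 80 vehicle, 10 μL/g, for 35 days; body weight recorded weekly.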

In data set [18] the test system is Mus musculus. The experiment in a line: Decrease in phosphorylation of HER2 in human PC3 cells xenografted nude mouse tumor lysate at 25 mg/kg, po administered for 35 days by Western blot analysis. The format is functional, organism-based. Further details: dose 25 mg/kg. The note with it: Neoplasm, PC-3. The procedure, abridged: (§5)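 Male NCr athymic nude mice, 5–7 weeks, with s.c. PC-3 xenografts (0.5 × 10^6 cells in 50% Matrigel), dosed by oral gavage once daily for 35 days. Vehicle 0.5% methylcellulose, 0.1% Tween 80 in water, 10 μL/g. Tumors snap-frozen at sacrifice; three tumors per group immunoblotted.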

The test system of data set [19] is Mus musculus. The experiment in a line: Decrease in phosphorylation of EGFR in human PC3 cells xenografted nude mouse tumor lysate at 25 mg/kg, po administered for 35 days by Western blot analysis. The format is functional, organism-based. Further details: dose 25 mg/kg. As to conditions: Neoplasm, PC-3. The procedure, abridged:
as §5

Glycogen synthase kinase-3 beta (Homo sapiens), sequence (P49841 whole entry, looked up): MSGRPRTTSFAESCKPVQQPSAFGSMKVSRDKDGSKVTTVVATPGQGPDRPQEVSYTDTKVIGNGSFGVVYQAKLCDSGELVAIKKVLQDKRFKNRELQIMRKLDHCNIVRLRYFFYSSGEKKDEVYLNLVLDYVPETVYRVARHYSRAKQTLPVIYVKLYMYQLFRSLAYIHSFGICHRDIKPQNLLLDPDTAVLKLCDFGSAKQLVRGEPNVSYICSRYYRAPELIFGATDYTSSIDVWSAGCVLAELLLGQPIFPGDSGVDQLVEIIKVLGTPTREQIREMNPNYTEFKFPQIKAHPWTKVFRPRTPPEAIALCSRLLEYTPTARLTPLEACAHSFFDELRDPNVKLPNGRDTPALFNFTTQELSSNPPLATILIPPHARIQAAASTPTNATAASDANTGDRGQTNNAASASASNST
Ribosomal protein S6 kinase alpha-1 (Homo sapiens), sequence (Q15418 whole entry): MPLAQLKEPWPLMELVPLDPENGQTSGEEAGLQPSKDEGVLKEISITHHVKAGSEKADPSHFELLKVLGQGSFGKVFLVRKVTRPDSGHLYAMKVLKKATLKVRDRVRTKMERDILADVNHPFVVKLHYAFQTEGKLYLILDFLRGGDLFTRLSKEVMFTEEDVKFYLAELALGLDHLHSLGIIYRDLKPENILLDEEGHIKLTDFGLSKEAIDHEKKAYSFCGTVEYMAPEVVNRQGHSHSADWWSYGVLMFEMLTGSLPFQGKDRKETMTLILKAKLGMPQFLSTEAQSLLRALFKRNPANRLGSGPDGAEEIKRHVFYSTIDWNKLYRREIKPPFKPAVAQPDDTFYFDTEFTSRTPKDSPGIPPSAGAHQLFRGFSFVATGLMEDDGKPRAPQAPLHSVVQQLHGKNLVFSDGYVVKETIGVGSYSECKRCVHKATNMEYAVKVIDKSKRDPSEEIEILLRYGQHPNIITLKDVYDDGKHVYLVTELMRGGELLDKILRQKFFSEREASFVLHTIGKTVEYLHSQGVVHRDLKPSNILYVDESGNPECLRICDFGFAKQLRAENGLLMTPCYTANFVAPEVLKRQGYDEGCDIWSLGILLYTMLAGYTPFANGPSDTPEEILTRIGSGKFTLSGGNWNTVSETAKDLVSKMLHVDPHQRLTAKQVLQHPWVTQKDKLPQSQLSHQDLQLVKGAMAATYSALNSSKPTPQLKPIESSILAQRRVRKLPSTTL

What is called pIC50 is the negative decadic logarithm of the IC50, by convention in mol/L. For `CNC(=O)CCc1cc(-c2ccc(-c3ccc(C(F)(F)F)cc3)cc2)n(-c2ccc(N3CCNCC3)cc2)n1`, the pIC50 with LNCaP was 5.80. Further, the inhibition result in data set [1], in [10] and in [11] was “Dose-dependent effect” in each case. Moreover, the Activity entry with PC-3 [2] is “Dose-dependent effect”; in the data set with PC-3 [3], “Dose-dependent effect”; in data set [6], 142%; in data set [7], 122%; in data set [8], 97%; in data set [9], 65%. For the same compound, the Activity is reported as 48% in the data set with PC-3 [15], 62% with PC-3 [16] and “Non-toxic” with Mus musculus [17]. Also, the result in the data set with SK-BR-3 [4], in the data set with SK-BR-3 [5] and in the data set on PC-3 [14] was inactive. The inhibition result in data set [12] and in data set [13] was “inactive” in each case. Besides, the outcome in the data set on Mus musculus [18] and in the data set on Mus musculus [19] was Active.
